Laboratory results reported in ChEMBL document CHEMBL4007410, “Fluorinated Chaperone-β-Cyclodextrin Formulations for β-Glucocerebrosidase Activity Enhancement in Neuronopathic Gaucher Disease” (J Med Chem, 2017).
The source made the active and inactive calls. No cut-off for these calls is given here.

Key:
[1] = target: T1, Beta-mannosidase (Homo sapiens) (UniProt O00462); test: Inhibition of human lysosomal beta-mannosidase assessed as formation of 4-methylumbelliferone from 4-methylumbelliferyl […] up to 200 uM in presence of beta-cyclodextrin by luminescence spectrophotometry
T1 sequence (whole entry): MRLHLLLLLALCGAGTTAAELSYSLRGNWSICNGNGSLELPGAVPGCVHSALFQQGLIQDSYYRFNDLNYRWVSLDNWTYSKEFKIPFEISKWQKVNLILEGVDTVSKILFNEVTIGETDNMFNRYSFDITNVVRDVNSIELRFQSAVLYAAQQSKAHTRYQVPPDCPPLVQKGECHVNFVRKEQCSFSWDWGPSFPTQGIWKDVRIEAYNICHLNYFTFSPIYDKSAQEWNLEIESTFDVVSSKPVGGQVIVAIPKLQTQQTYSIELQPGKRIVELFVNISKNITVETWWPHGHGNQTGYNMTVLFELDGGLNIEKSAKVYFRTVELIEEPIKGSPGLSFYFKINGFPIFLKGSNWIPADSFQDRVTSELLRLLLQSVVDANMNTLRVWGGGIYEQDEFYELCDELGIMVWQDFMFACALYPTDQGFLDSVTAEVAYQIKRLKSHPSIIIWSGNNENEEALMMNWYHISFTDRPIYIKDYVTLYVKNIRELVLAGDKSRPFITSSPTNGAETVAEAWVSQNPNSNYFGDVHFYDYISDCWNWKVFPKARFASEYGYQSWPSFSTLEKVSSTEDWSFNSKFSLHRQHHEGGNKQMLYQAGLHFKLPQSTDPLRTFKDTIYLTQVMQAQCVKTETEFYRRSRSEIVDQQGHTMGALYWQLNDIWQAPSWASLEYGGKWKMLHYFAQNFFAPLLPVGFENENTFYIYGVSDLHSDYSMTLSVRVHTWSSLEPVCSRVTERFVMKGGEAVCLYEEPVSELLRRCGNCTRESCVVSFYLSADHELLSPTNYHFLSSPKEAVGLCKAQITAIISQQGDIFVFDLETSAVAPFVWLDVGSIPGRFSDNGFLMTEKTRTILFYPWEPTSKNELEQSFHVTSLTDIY
Method in brief: (§1)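 Cells were scraped into ice-cold water (10⁶ cells/mL), sonicated and centrifuged, and protein was quantified. Lysate in 0.1% Triton X-100 was incubated at 37 °C with the matching 4-MU-conjugated glycoside in 0.1 M citrate, pH 4.5, with increasing chaperone or βCD-complex concentrations up to 200 μM. Reactions were stopped with glycine-NaOH, pH 10.7, and read at ex 340/em 460 nm.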

[2] = target: T2, Lysosomal acid glucosylceramidase (Homo sapiens, UniProt P04062); test: Inhibition of human GCase assessed as formation of 4-methylumbelliferone from […] at pH 7 by luminescence spectrophotometry
T2 sequence (P04062 whole entry): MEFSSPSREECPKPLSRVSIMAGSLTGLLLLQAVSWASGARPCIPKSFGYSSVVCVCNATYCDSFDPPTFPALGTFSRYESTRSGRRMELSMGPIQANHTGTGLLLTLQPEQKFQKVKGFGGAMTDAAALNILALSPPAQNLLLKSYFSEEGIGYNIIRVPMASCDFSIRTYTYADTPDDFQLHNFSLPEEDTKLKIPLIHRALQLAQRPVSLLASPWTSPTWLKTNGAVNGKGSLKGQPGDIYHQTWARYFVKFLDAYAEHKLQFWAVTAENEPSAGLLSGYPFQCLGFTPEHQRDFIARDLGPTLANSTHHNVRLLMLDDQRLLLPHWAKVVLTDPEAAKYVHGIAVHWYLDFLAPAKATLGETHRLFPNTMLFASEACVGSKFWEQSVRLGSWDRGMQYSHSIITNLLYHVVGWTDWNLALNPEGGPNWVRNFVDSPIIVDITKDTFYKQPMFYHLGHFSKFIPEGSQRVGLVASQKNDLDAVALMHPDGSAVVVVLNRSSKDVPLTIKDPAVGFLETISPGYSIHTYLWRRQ

[3] = target: T1, Beta-mannosidase (Homo sapiens); test: Inhibition of human lysosomal beta-mannosidase assessed as formation of 4-methylumbelliferone from 4-methylumbelliferyl alpha-D-glucopyranoside up to 200 uM by luminescence spectrophotometry; method in brief: as §1
[4] = tested on: Escherichia coli; test: Inhibition of Escherichia coli beta-galactosidase 2 mM using beta-D-glycopyranoside after 10 to 30 mins in presence of beta-cyclodextrin by spectrophotometry
Method in brief: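 Commercial glycosidases were assayed with o-nitrophenyl (E. coli β-galactosidase) or p-nitrophenyl glycoside substrate near KM. Buffer was phosphate, or phosphate-citrate for mannosidases and amyloglucosidase, at each enzyme's optimal pH. Enzyme was added last. Incubation ran 10-30 min at 37 °C (55 °C for amyloglucosidase), then was quenched with 1 M Na2CO3 and read at A405. Free compounds were tested up to 1 mM; 1:1 βCD complexes up to 2 mM.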

[5] = Competitive inhibition of bovine liver beta-glucosidase assessed as formation of 4-methylumbelliferone from 4-methylumbelliferyl […] by Lineweaver-Burk Plot analysis; design: species or system Bos taurus

SMILES	inhibition [1]	Ki [2] [µM]	inhibition [3]	inhibition [4]	Ki [5] [µM]
O=C(CCC(F)(F)C(F)(F)C(F)(F)C(F)(F)C(F)(F)C(F)(F)F)NCCCCNC(=S)N1[C@@H]2CO[C@H]1[C@H](O)[C@@H](O)[C@@H]2O	Active	11.9	inactive	inactive	1.1
O=C(CCC(F)(F)C(F)(F)C(F)(F)C(F)(F)C(F)(F)C(F)(F)F)NCCCCCCCCCNC(=S)N1[C@@H]2CO[C@H]1[C@H](O)[C@@H](O)[C@@H]2O	Active	4.1	inactive	inactive	0.33
O=C(CCC(F)(F)C(F)(F)C(F)(F)C(F)(F)F)NCCCCCCCCCNC(=S)N1[C@@H]2CO[C@H]1[C@H](O)[C@@H](O)[C@@H]2O	Active	9.3	inactive	inactive	0.34
O=C(CCC(F)(F)C(F)(F)C(F)(F)C(F)(F)F)NCCCCNC(=S)N1[C@@H]2CO[C@H]1[C@H](O)[C@@H](O)[C@@H]2O	Active	35	inactive	inactive	6.4
